Autophagy mod = autophagy modulators in MEF cells, primary screen, imaging, high-content, MEF GFP-LC3. calls only at 10 µM (by protocol). hit rate 0.98% among 190,000. MEF GFP-LC3 puncta imaging; test concentration mostly 10 µM;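 active = percentage of spot-positive cells more than 3 SD above its plate mean, without a fluorescence outlier flag or 80% toxicity; inconclusive = no clear call, values can overlap the other calls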
Rad51 HR inh = human RAD51 strand exchange inhibitors, primary screen, biochemical, fluorescence; hit rate 0.085% among 200,000; inhibition, % at 10 µM; AID 1385, 2008; hRad51 DNA strand exchange, fluorescence dequenching; DNA repair protein RAD51 homolog 1 (Homo sapiens), Q06609;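 active = inhibition above 40% at the single screening dose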
Target sequence (Q06609 whole entry, looked up): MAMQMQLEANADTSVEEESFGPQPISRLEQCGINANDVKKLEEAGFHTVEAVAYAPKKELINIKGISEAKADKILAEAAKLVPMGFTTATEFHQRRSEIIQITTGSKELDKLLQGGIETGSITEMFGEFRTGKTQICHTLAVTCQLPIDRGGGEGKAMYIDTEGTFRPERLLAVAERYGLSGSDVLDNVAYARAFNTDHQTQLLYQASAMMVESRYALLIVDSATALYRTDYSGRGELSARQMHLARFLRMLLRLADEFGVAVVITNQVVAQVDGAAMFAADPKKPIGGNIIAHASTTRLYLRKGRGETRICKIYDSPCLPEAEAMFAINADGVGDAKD
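Assay system: Human Rad51 nucleoprotein filaments preassembled on unlabelled ssDNA | Reagent: Donor/quencher-labelled 47-bp dsDNA substrate | Doses: One concentration, 10 µM final | Times: 37 °C 15-min filament assembly, 30-min compound preincubation, 15-min exchange | Technique: Fluorescein emission 520 nm, excitation 485 nm | Benchmarks: Plate control and blank wells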
Cl transport mod = KCC2 cotransporter modulators, thallium flux, primary screen, cell-based, HEK293 KCC2, FluoZin-2 fluorescence, MLSMR | KCC2 cells, thallium flux FluoZin-2 fluorescence | B-score of Tl+ flux slope (higher = more flux/activation; lower = inhibition) at 10 µM | hit rate 2.2% among 190,000;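 active = thallium flux slope and its plate-corrected score both differing from the plate sample mean at a set confidence after two filtering rounds, in either direction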;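 note: slope of fluorescence scaled to starting intensity during 10 to 20 s after thallium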
WT yeast gro inh = growth inhibition of WT strain, primary screen, mitochondrial fusion inhibitor project, WT and mutant strains, chemical genetic; mitochondrial fusion phenotypic screen; inhibition, % at 10 µM; hit rate 2.1% among 190,000; AID 1362, 2008; in the data active = inhibition above about 58%; tested in S. cerevisiae
Ins promoter up = insulin promoter activators in MIN6 cells, imaging, high-content screening, mouse beta cells; MIN6 insulin promoter-GFP reporter; hits give high values; z-score at 5 µM; hit rate 0.3% among 190,000; AID 1625, 2009;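 active = z-score above 3 at 5 µM with at least 500 cells counted in the well; inconclusive = wells under 500 cells, flagged as cytotoxic or low count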
SKKanGAS inh = S. pyogenes SKKanGAS growth inhibitors in kanamycin, primary screen, streptokinase expression inhibitor project, SKKanGAS strain, BacTiter-Glo luminescence | AID 1662, 2009 | inhibition, % at 7.5 µM | hit rate 1.3% among 300,000 | 6 h;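 active = mean replicate score, as percent of positive control median, at least 50; inconclusive = mean below 50 but one replicate at or above 50; inactive = mean and every replicate below 50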;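 note: strain carries kanamycin resistance gene driven by streptokinase promoter and grows in 40 µg/ml kanamycin; loss of luminescence reflects streptokinase promoter inhibition or plain growth inhibition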
A number is an active result; i = inactive; ? = inconclusive; nt = no result shown; + = active, no number. Sampled rows, rich in hits. Any-hit rate of the full collection: about 4.2%.

SMILES | Autophagy mod | Rad51 HR inh | Cl transport mod | WT yeast gro inh | Ins promoter up | SKKanGAS inh
S=c1[nH]nc(C2CC2c2ccc(Cl)cc2)n1-c1ccc(Cl)cc1 (centres undefined) | i | i | i | 76 | i | i
O=C(C(c1ccccc1)c1ccccc1)N1CC[C@@]2(O)CCCC[C@H]2C1 | nt | nt | i | nt | i | i
Cc1nc2c(C)cccn2c(=O)c1NC(=O)c1ccc2c(c1)OCO2 | nt | nt | nt | nt | nt | 50
COC(=O)c1cccc(NC(=S)Nc2ccc(Cl)c(Cl)c2)c1 | nt | i | i | nt | i | i
COc1ccc(/C=C/C(=O)N2CCN(c3ccccn3)CC2)c2ccccc12 | i | i | i | 62.4 | i | i
CCOc1ccc(/C=N/OCC(=O)NCc2ccc3c(c2)OCO3)cc1OC | i | i | i | i | i | i
Cc1ccc(S(=O)(=O)Nc2cc(C)c(O)c(Sc3n[nH]c(C)n3)c2)cc1 | nt | nt | nt | nt | nt | i
Nc1ccc2nc(-c3cc(Cl)c(N)c(Cl)c3)[nH]c2c1 | i | i | i | i | nt | 63.3
O=C(N=Nc1c(O)[nH]c2ccccc12)c1ccccc1NS(=O)(=O)c1cccs1 | i | i | i | i | i | i
O=C1NN=C(c2ccc(Cl)cc2)CC1c1cccc(Br)c1 (centres undefined) | i | i | i | 77 | i | i
CCN(CC)C(=O)COc1c(-c2ccco2)oc2ccccc2c1=O | nt | nt | nt | nt | nt | i
Cc1ccc(C(=O)NC(=S)NNC(=O)COc2ccc([N+](=O)[O-])cc2)cc1 | nt | nt | nt | nt | nt | 82
CCCC[C@@H](CNC)NC[C@H](Cc1ccc(O)cc1)NCCc1ccc(OCC)cc1 | nt | nt | nt | nt | nt | i
O=S(=O)(c1cccc2cccnc12)N1CCN(Cc2ccc3c(c2)OCO3)CC1 | i | i | nt | i | i | i
Cc1cccc(C)c1OCc1n[nH]c(=S)n1N | i | i | i | i | i | i
O=C(N/N=C/c1ccccc1)c1c(O)c2ccccc2[nH]c1=O | i | i | i | i | i | i
CN(C)S(=O)(=O)c1ccc(C(=O)NCC(C)(C)CN=C2NS(=O)(=O)c3ccccc32)cc1 | nt | nt | nt | nt | nt | i
CN1CCN(C2=CC3=CC(=C(C#N)C#N)CCC3CC2)CC1 (centres undefined) | + | i | i | i | nt | nt
CC(C)CN1C(=O)c2ccc(C(=O)Nc3c[nH]c(=O)[nH]c3=O)cc2C1=O | i | i | i | i | nt | i
CCCCC(=O)N/N=C/c1ccc(Sc2cccc3cccnc23)o1 | i | i | i | i | i | i
Cn1c(=S)[nH]c2sc3c(c2c1=O)CCC(C(C)(C)C)C3 (centres undefined) | nt | nt | nt | nt | nt | 79
Cc1c(C#N)c(N=CN(C)C)c(C(=O)c2ccc(Br)cc2)n1-c1ccc(Cl)cc1 | i | i | i | 60.5 | i | i
Cc1cc(C)c2nc(NNC(=O)c3ccc(S(=O)(=O)N4CCc5ccccc5C4)cc3)sc2c1 | i | i | i | i | i | 77.6
CCc1cc(-c2n[nH]c(C)c2Oc2ccc(C(C)C)cc2)c(O)cc1O | i | i | nt | 86 | nt | 109
CNC(=S)N/N=C1\C(=O)c2cccc3cccc1c23 | + | i | 43 | i | i | i
SMILES | Autophagy mod | Rad51 HR inh | Cl transport mod | WT yeast gro inh | Ins promoter up | SKKanGAS inh
Cc1ccc(/C(=N/Nc2nc3ccccc3s2)C2=C(O)c3ccccc3C2=O)cc1 | i | i | i | i | i | 57
CCOc1ccc(Oc2c(/C=N/NC(=O)COc3ccccc3OC)c(C)nn2-c2ccccc2)cc1 | i | i | i | 67 | i | i
C(=N\Nc1nc(Nc2ccccc2)nc(Nc2ccccc2)n1)/c1cccnc1 | i | i | i | 83 | i | ?
NC(N)=NC(=S)Nc1ccc(Cl)cc1 | nt | nt | i | nt | i | i
CCCCN(CCCC)CCNC(=O)Cc1nc2c(c(=O)[nH]c(=O)n2C)n1C | i | i | i | 67.1 | i | i
CCCCN(CC)CCCNC(=S)Nc1ccc2nc(N3CCN(C)CC3)cc(C)c2c1 | + | i | i | i | i | i
